This note sets out measurements from ChEMBL document CHEMBL4145662, “Novel Nonsteroidal Progesterone Receptor (PR) Antagonists with a Phenanthridinone Skeleton” (ACS Med Chem Lett, 2018).

Calls of active or inactive are those of the source. No cut-off for these calls is given here.

Common to all, as to assay type: cell-based
The species entered for test [1] is Homo sapiens. In words: Selectivity ratio of IC50 for human GAL4N-fused LXRalpha LBD expressed in HEK293 cells to IC50 for PR in human T47D cells assessed as inhibition of progesterone-induced alkaline phosphatase activity.
The species named for test [2] is Homo sapiens. In words: Selectivity ratio of IC50 for human RORbeta1 expressed in HEK293 cells to IC50 for PR in human T47D cells assessed as inhibition of progesterone-induced alkaline phosphatase activity.
For test [3], the target named is T1, Nuclear receptor ROR-beta (Homo sapiens, UniProt Q92753).
T1 sequence (Q92753 whole entry): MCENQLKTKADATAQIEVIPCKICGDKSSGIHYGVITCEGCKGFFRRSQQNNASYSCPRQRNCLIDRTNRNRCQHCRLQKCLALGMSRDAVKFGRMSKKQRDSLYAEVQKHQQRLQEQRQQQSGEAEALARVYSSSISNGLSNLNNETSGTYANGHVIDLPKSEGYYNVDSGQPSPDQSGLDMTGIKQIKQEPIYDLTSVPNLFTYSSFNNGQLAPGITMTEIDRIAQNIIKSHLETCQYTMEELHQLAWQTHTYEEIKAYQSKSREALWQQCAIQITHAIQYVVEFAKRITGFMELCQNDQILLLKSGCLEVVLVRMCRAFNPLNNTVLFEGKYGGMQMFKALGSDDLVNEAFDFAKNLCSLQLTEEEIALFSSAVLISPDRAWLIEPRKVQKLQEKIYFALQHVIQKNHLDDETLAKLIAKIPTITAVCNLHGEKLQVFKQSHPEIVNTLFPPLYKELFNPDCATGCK
In words: Antagonist activity at human RORbeta1 expressed in HEK293 cells after 24 hrs by luciferase reporter gene assay. The method, boiled down: (§1)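 Inverse agonism at RORα, RORβ or RORγ measured by reporter gene assay.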
Background: A reporter such as luciferase makes a cellular process visible.

For test [4], the target named is T2, Glucocorticoid receptor (Homo sapiens, UniProt P04150).
T2 sequence (P04150 whole entry): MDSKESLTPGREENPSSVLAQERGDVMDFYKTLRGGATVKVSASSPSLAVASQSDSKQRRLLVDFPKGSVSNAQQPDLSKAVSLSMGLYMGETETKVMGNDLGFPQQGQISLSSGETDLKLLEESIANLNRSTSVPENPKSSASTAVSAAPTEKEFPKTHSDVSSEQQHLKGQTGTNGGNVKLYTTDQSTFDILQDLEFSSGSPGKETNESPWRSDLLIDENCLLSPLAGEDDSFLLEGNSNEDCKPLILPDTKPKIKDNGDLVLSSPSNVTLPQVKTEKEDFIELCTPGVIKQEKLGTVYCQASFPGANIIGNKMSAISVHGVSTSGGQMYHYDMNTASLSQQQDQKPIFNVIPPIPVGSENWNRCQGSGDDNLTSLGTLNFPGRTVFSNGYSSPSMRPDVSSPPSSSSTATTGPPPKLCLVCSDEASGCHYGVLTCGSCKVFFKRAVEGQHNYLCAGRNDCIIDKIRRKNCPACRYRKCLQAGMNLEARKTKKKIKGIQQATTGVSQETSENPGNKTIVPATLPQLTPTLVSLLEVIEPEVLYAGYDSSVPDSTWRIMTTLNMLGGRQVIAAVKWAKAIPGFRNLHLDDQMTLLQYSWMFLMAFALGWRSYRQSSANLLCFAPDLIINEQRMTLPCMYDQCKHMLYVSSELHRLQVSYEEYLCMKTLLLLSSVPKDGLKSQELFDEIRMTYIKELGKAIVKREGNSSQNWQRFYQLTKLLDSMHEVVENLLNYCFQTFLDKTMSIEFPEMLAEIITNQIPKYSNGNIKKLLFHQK
In words: Antagonist activity at human CMX-GRalpha expressed in HEK293 cells assessed as reduction in dexamethasone-induced transactivation activity after 24 hrs by luciferase reporter gene assay. In a few lines: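 GRα antagonism measured by reporter gene assay with dexamethasone (1 nM) as agonist.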

The species named for test [5] is Homo sapiens. Kind of test: Selectivity ratio of IC50 for human GAL4N-fused LXRbeta LBD expressed in HEK293 cells to IC50 for PR in human T47D cells assessed as inhibition of progesterone-induced alkaline phosphatase activity.
Test [6] is filed under the species Homo sapiens. In words: Selectivity ratio of IC50 for human RORgamma1 expressed in HEK293 cells to IC50 for PR in human T47D cells assessed as inhibition of progesterone-induced alkaline phosphatase activity.
Test [7] is filed under the species Homo sapiens. In words: Selectivity ratio of IC50 for human CMX-GRalpha expressed in HEK293 cells to IC50 for PR in human T47D cells assessed as inhibition of progesterone-induced alkaline phosphatase activity.
For test [8], the target named is T3, Nuclear receptor ROR-alpha (Homo sapiens) (UniProt P35398).
T3 sequence (whole entry): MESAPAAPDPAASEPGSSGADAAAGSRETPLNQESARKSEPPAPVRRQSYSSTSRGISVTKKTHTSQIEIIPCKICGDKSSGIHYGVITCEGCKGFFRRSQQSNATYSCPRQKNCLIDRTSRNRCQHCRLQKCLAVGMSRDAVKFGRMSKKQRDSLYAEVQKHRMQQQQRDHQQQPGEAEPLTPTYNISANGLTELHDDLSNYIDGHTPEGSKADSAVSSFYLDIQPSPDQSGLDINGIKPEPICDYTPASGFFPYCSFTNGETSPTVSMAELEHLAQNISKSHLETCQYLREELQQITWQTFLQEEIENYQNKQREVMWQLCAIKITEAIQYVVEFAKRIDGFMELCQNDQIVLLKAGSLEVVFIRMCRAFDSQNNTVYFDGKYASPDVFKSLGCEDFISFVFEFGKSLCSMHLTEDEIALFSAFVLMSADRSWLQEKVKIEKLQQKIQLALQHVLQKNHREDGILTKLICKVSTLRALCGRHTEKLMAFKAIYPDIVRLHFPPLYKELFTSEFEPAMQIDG
In words: Antagonist activity at human RORalpha1 expressed in HEK293 cells at 20 uM after 24 hrs by luciferase reporter gene assay. In a few lines:
as §1

For orientation: IC50 means the midpoint of a concentration-inhibition curve.

`Cc1cc(C(O)(C(F)(F)F)C(F)(F)F)cc2c1[nH]c(=O)c1cc(F)ccc12`: the Ratio IC50 in test [1], in test [2], in test [5], in test [6] and in test [7] was > 300 in each case. Moreover, the IC50 in test [3] and in test [4] was > 20 µM throughout. In test [8], the outcome was inactive.

In the case of `Cc1cc(C(O)(C(F)(F)F)C(F)(F)F)cc2c1[nH]c(=O)c1ccccc12`, the Ratio IC50 in test [1], in test [2], in test [5], in test [6] and in test [7] was > 100 throughout. Also, the IC50 in test [3] and in test [4] was > 20 µM in each case. Also, in test [8], the result was inactive.

On to `Cc1cc(C(O)(C(F)(F)F)C(F)(F)F)cc2c3ccc(F)cc3c(=O)n(C)c12`, for which the Ratio IC50 in test [1], in test [2], in test [5], in test [6] and in test [7] was > 300 throughout. Also, the IC50 in test [3] and in test [4] was > 20 µM in each case. Moreover, in test [8], the outcome was inactive.
